Compound activity (PubChem)
Yeast life ext: extends the lifespan of yeast; S. cerevisiae growth with nicotinamide, OD615; deaD strain in restrictive glucose medium; 130,000 compounds, 0.68% hits; inhibition of the nicotinamide effect, % at 10 µM;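 active means inhibition above a set limit, placed 3 SD over the median of all compounds, cut at about 26% in these data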;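 further: 0% = nicotinamide-treated wells and 100% = cells grown without nicotinamide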
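Test system – modified budding yeast, DeaD strain · Compound – single dose 10 µM compound, 0.25% DMSO · Times – culture preincubation 4 h, compound exposure 48 h, both 30 °C · Detection – optical density (absorbance) at 615 nm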
SDO1 yeast rescue: compounds rescuing growth of sdo1-depleted yeast, bone marrow failure model. AID 817. 140,000 compounds, 0.21% hits. S. cerevisiae sdo1-depleted JHY4D growth rescue, OD600 30 h; active compounds read high; pdr5 snq2 efflux-pump mutant strain. z-score at 10 µM;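 active means z-score above 3 at both the 24 hr and the 30 hr optical density reads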;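 further: z-score against mean and SD of all compound wells on the same plate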
RAM network inh: yeast RAM network inhibition | AID 868 | 190,000 compounds, 1.8% hits | inhibition, % at 50 µM | S. cerevisiae dse1pr::URA3 reporter, 5-FOA growth OD615, 2 d; analog-sensitive cbk1-as2 kinase mutant strain;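 active means inhibition above a set limit, 3 SD over mean compound inhibition, cut at about 8.4% in these data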;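 further: 0% = DMSO-only wells with no growth and 100% = 10 µM 1-NA-PP1 full growth; inhibition rescues growth on 5-FOA so higher OD means more RAM inhibition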
BB579 growth dn: reduces growth of yeast BB579 in restrictive medium; S. cerevisiae BB579 growth, OD615, 48 h; inhibition, % at 10 µM; 140,000 compounds, 0.51% hits;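 active means inhibition above a set limit, 3 SD over the mean compound inhibition, cut at about 44% in these data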
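System: Saccharomyces cerevisiae DeaD strain BB579, replicative lifespan model yeast. Buffer or medium: restrictive glucose-based CSMM-D medium. Doses: one dose, 10 µM compound with 0.25% DMSO. Timing: 4 h preincubation and 48 h exposure at 30 °C. Detection: turbidity as optical density at 615 nm. Benchmarks: amphotericin B 10 µg/mL, positive.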
Starred values were filed as active, the others as inactive; x = not tested or not shown. A selection: hits, their analogues and other compounds. The true share with any hit is near 2.7%.

SMILES	Yeast life ext	SDO1 yeast rescue	RAM network inh	BB579 growth dn
CCC(=C(c1ccc(OC)cc1)c1ccc(OC)cc1)c1cn(CC(O)CN2CCN(C)CC2)c2ccccc12 (stereo not drawn)	-18	-3	0	95*
S=C(NCc1ccco1)N1CCN(C/C=C/c2ccccc2)CC1	x	x	2	x
O=C(CS(=O)c1ccc(C(F)(F)F)cc1[N+](=O)[O-])Oc1ccccc1 (stereo not drawn)	40*	-0.32	1	-36
CNC(=O)c1ccc(-c2sc3nc(N4CCOCC4)c4c(c3c2N)CCCC4)o1	-23	-1.2	9.3*	-8
CCOc1ccccc1/C=c1\sc2ncnn2c1=O	49*	0.49	1	-43
CCNC(=O)NC(=O)C(C)OC(=O)CCS(=O)(=O)c1ccc(C)cc1 (stereo not drawn)	x	x	0	x
CC(C)NS(=O)(=O)c1cc(C(=O)O)ccc1Cl	27*	1.7	2	-24
CN1CCCC(C#CC(O)(c2ccccc2)c2ccccc2)C1 (stereo not drawn)	x	x	0	x
Oc1c(CN2CCCCC2)cc(Br)c2cccnc12	-20	-2	-1	98*
Cc1cccc(OCC(=O)N/N=C\c2cccn2C)c1C	x	x	3	x
CC1CN(c2ncnc3c2c(-c2ccccc2)cn3-c2ccc(F)cc2)CC(C)O1 (stereo not drawn)	x	x	8.7*	x
COc1cccc(C(=O)O/N=C(\N)Cc2ccc(Cl)cc2)c1	-13	-2.3	-2	100*
CN(C)S(=O)(=O)c1cc(NC(=O)c2cc(=O)[nH]c3ccccc23)ccc1Cl	x	x	3	x
Cn1nc(-c2ccc(Cl)cc2)nc2c(=O)n(C)c(=O)nc1-2	-39	-3.1	-1	100*
CN(C)c1cccc(C(=O)OCC(=O)Nc2ccccc2-c2ccccc2)c1	-2	0.11	2	-50
CSc1nc(-c2ccccc2F)c(C#N)c(=O)n1C	x	x	8.6*	x
Cn1c(-c2ccccc2)cc(=O)c2ccccc21	-15	-0.47	0	-9
O=C(NC1CCCCCC1)C(=S)NC1CCCCC1	x	x	4	x
CN(C)Cc1c(O)c(Cl)cc2c3c(c(=O)oc12)CCCC3	30*	-0.66	-2	-13
OCC1(Cc2cccc(Cl)c2)CCCN(Cc2cnn(-c3ccccc3)c2)C1 (stereo not drawn)	x	x	0	x
Cc1ncc(C23CC4CC(CC(C4)C2)C3)[nH]1	152*	1.6	1	-34
COc1ccccc1N1C(=O)C2C(c3ccccc3F)NN(C(=O)c3ccc(C)cc3)C2C1=O (stereo not drawn)	2	-0.09	2	10
O=C(CSC1=NS(=O)(=O)c2ccccc21)Nc1ccccc1	-11	-1.2	-1	73*
CSc1ccc(Cl)c(C(=O)NCCOc2ccccc2)c1	-31	-0.6	1	-30
O=C(NC(=S)Nc1cc(S(=O)(=O)N2CCOCC2)ccc1N1CCOCC1)C1CCCC1	x	x	2	x
SMILES	Yeast life ext	SDO1 yeast rescue	RAM network inh	BB579 growth dn
CC(C)CC(=O)O/N=C1\C(=O)N(Cc2ccc(Cl)cc2)c2ccc([N+](=O)[O-])cc21	1	-1.8	8.4*	-26
Cc1cc(=S)c2cccc(C)c2[nH]1	x	x	1	x
Cc1ccc(S(=O)(=O)NC2CCCCC2)c(C)c1NS(C)(=O)=O	x	x	1	x
Nc1ccc(C(=O)O)cc1[N+](=O)[O-]	x	x	1	x
O=c1cc(-c2ccccc2Cl)oc2ccc([N+](=O)[O-])c(O)c12	64*	-1.5	5	-42
CCc1cc2c3c(c1)C(C)CC(C)(C)N3C(=O)C2=O (stereo not drawn)	28*	-0.72	0	-25
COc1ccccc1NS(=O)(=O)c1cc([N+](=O)[O-])ccc1N/N=C/c1c(C)[nH]c2ccccc12	-5	-1.5	11*	-43
C=CCN1CC2(c3ccccc3)CN(CC=C)CC(c3ccccc3)(C1)C2=O	x	x	1	x
Nc1sc(-c2ccccc2)cc1C(=O)O	84*	-0.76	0	-38
CC(C)C(OC(=O)c1cccs1)C(=O)NCc1ccc2c(c1)OCO2 (stereo not drawn)	x	x	4	x
CSc1nc(C)c(Oc2ccccc2)c(=O)n1C	-6	1.1	1	-55
O=[N+]([O-])c1ccc(Oc2ccc(S(=O)(=O)Nc3ccccc3)cc2)cc1	-1	-2	9.8*	-28
COc1ccc(N2C(=O)C(Cl)=C(N3CCCC(C)C3)C2=O)cc1 (stereo not drawn)	-6	-0.71	3	-24
